# Screening data (PubChem BioAssay)
# This is a sample that favours compounds with a hit; in the whole collection about 2.2% have one here.
# Myeloid diff 2 – induction of myeloid progenitor differentiation, primary screen, cell-based, flow cytometry, MLPCN library. ER-HoxA9 myeloid progenitors, lysozyme-GFP differentiation. AID 624256, 2012. calls only at 10 µM. 360,000 tested, 1% active;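 active = normalized GFP-positive differentiation at or above the plate's own cutoff, the solvent-only control mean plus 3 SD; inconclusive = no clear call, values can overlap the other calls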;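 also: cells exposed to compound for four days before flow analysis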
# CSN deneddyl inh – inhibitors of CSN-mediated cullin deneddylation, primary screen, biochemical, fluorescence polarization, uHTS; COP9 signalosome complex subunit 5 (Homo sapiens), Q92905; Purified CSN, SCF-Nedd8-OG deneddylation; inhibition, % at 12.5 µM; 360,000 tested, 0.38% active;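 active = pattern-corrected inhibition above about 35%, with an unprinted fluorescence ratio check between 0.5 and 1.5, limit read from the data, passing the limit was not always enough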;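 also: 0% = enzyme with substrate and 100% = substrate without enzyme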
#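 Assay system: HEK293T-derived human Csn5 enzyme; quantity: 0.24 nM enzyme; medium: Tris/NaCl/DTT buffer, pH 7.5; also added: substrate SCFSkp2-Nedd8OG, 10 nM; doses: 12.5 µM compound; schedule: 90 min reaction at room temperature; signal: FP; read-out: % inhibition of substrate cleavage by Csn5; benchmarks: substrate-only high control, full reaction low control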
# Granule exo inh – LAMP-1 surface exposure blockers, TALL-104 cells – cell-based, flow cytometry, MLPCN library, primary screen; TALL-104 LAMP-1 surface exposure; cells stimulated with thapsigargin and PMA; 360,000 tested, 0.66% active; AID 651702, 2012; inhibition, % at 10 µM;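 active = inhibition above about 55%, limit read from the data; inconclusive = no clear call, values can overlap the other calls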
# HNF4A DNA FP – change in binding of human HNF4A to DNA, primary screen, biochemical, fluorescence polarization, FITC-DNA; 1 h; Hepatocyte nuclear factor 4-alpha (Homo sapiens), P41235; AID 1224865, 2016; 360,000 tested, 0.3% active; activity change, % at 10 µM; in the data active = activity change above about 30%, passing the limit was not always enough
# Target sequence (P41235 whole entry, looked up): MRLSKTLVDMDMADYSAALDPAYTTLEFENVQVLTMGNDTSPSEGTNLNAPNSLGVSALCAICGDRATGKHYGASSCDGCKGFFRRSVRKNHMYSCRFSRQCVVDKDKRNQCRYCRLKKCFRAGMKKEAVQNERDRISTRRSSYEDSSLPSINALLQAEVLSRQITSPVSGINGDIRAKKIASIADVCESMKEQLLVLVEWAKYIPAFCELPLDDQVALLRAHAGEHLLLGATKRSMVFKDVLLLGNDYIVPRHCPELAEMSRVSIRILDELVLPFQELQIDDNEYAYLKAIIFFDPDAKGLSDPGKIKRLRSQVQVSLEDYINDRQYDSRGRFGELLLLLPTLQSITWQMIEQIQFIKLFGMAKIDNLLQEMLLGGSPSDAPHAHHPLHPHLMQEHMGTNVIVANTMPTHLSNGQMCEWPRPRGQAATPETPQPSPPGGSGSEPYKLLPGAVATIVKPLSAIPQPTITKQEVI
# Myeloid diff – inducers of myeloid progenitor differentiation, confirmation, cell-based, GFP/Mac1 flow cytometry, cherry pick 01; shares compounds with Myeloid diff 2; 2,300 tested, 2% active; AID 651706, 2012; calls only; ER-HoxA9 myeloid progenitors, GFP/Mac1 double-positive flow;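 active = share of green or green-and-red cells above 9 and 9% in run 1 or 4 and 3% in run 2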
# GFP autofluor – counter-screen for myeloid differentiation promoters: compound fluorescence | shares compounds with Myeloid diff 2 | ER-HoxA9 myeloid progenitors, no estrogen, GFP autofluorescence flow cytometry; vehicle wells 0%, positive control 100% | fluorescence response, % (concentration not given with the values) | 2,300 tested, 7.4% active | AID 651707;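 active = over 5% cells positive for green fluorescent reporter, or over 2% positive for both it and APC stain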;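 also: range taken on the double positive population between DMSO and positive control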
# Active calls of the source: *; i = inactive; ? = inconclusive; nt = no result given; + = active, no number.
SMILES,Myeloid diff 2,CSN deneddyl inh,Granule exo inh,HNF4A DNA FP,Myeloid diff,GFP autofluor
Cc1ccc(CCNC(=O)CCS(=O)(=O)c2ccc3nc(C)sc3c2)cc1,i,-4,-2,1,i,0
COC(=O)c1cc(OCC(=O)Nc2ccc3c(c2)CCC3)cc(C(=O)OC)c1,i,1,-2,1,nt,nt
CC1=NN(c2ccccc2C)C(=O)C1,i,2,-6,0,i,0
CCN1/C(=C/c2cccc[n+]2C)Sc2ccc(OC)cc21,?,2,5,2,nt,nt
CC1CN(C(=O)c2cc(S(=O)(=O)N3CCCCC3)ccc2Cl)CC(C)O1 (centres undefined),i,-1,11,-5,nt,nt
COc1cc([C@@H]2C[C@H]3CN(c4ccccc4)C(=O)[C@]34CCCN24)cc(OC)c1OC,i,4,-4,8,nt,nt
Cc1cc(C)c(NC(=O)CNC(=O)CSc2nnc(N)s2)c(C)c1,i,-13,1,0,nt,nt
CCOC(=O)c1cc2c(=O)n3ccccc3nc2n(C(C)C)c1=NC(=O)c1c(-c2c(F)cccc2Cl)noc1C,+,-2,-2,8,i,0
Cn1cccc1Cc1nnc(SCC(=O)Nc2cccc(F)c2)n1CCc1ccccc1,i,3,-1,0,nt,nt
Cc1ccc(C)c(NS(=O)(=O)c2cc3c4c(c2)CC(=O)N4CCC3)c1,i,-1,0,-1,nt,nt
Cc1ccc(S(=O)(=O)N(C)C[C@H]2Oc3c(NC(=O)Nc4cccc5ccccc45)cccc3C(=O)N([C@@H](C)CO)C[C@@H]2C)cc1,i,5,10,4,i,0
CCOC1=C2CN(S(=O)(=O)c3ccc(C)cc3)[C@H](c3ccccc3)C[C@@H]2N(S(C)(=O)=O)[C@H](c2ccccc2)C1,i,5,0,14,nt,nt
COC(=O)C1CCCN1C(=O)c1cccs1 (centres undefined),+,-4,-2,-3,i,0
CCCCc1ccc(NS(=O)(=O)c2cccc(C(=O)N3CCNC(=O)C3)c2)cc1,i,0,-2,-1,nt,nt
CCOc1ccc(N2CSC3=C(C#N)C(c4ccco4)CC(=O)N3C2)cc1 (centres undefined),i,-2,0,1,nt,nt
CCCc1c(NC(=O)Nc2ccc(F)cc2)cnn1-c1ccccc1,+,-1,4,-1,i,0
COc1cc2c(cc1O)CC[n+]1cc3c(OC)c(OC)ccc3cc1-2,i,-4,-1,-3,nt,nt
O=C(CCN1C(=O)NC2(CCCC2)C1=O)Nc1cccc(S(=O)(=O)N2CCOCC2)c1,i,1,12,-2,nt,nt
Cc1ccc(C(=O)OCC(=O)NCc2ccc(Cl)cc2Cl)o1,i,4,0,1,nt,nt
O=C1C(=O)N(CCCO)C(c2ccc(Br)cc2)/C1=C(\O)c1ccc(Br)cc1 (centres undefined),i,1,-8,-2,nt,nt
COc1cccc(C=Nc2cccc3c(=O)[nH][nH]c(=O)c23)c1O,+,2,-1,9,i,0
CCCOc1ccc(C(=O)Nc2ccc(N3CCOCC3)cc2N2CCOCC2)cc1OCC,i,1,-6,0,nt,nt
CC(C)c1ccc(NC(=O)c2ccc(NS(C)(=O)=O)cc2)cc1,+,0,-1,2,nt,nt
CC1Sc2ccc(S(=O)(=O)CCC(=O)N3CCN(c4ccccc4F)CC3)cc2NC1=O (centres undefined),i,-4,1,1,nt,nt
CC(C)CC1C(=O)N(Cc2cn(CC3CCCCC3)nn2)CCS(=O)(=O)N1Cc1ccc(-c2ccncc2)cc1 (centres undefined),i,-2,-3,-1,i,0
SMILES,Myeloid diff 2,CSN deneddyl inh,Granule exo inh,HNF4A DNA FP,Myeloid diff,GFP autofluor
O=C1N[C@@H](Cc2ccccc2)COC(=O)[C@@H](Cc2ccc(F)cc2)CC/C=C/C[C@@H]1CC(=O)N(CCO)Cc1ccccc1,+,-4,15,-4,i,0
O=C(O)c1ccccc1C(=O)NCc1ccccc1,i,5,2,2,nt,nt
CCOC(=O)c1[nH]c2ccc(Br)cc2c1NC(=O)CCN1CCCC(C)(C)C1,+,2,-1,0,i,0
COc1ccc(CC(C)NCC(O)c2ccc(O)c(NC=O)c2)cc1 (centres undefined),i,4,-1,nt,nt,nt
COc1ccc(CNC(=O)CSc2nccn(-c3ccc(F)c(F)c3)c2=O)cc1,i,4,3,2,nt,nt
Cc1ccc(CS(=O)(=O)Cc2ccc(C(=O)NC3CCCC3)o2)cc1,i,-1,-5,0,nt,nt
COC(=O)c1ccc(NC(=S)NC2CCCCC2C)cc1 (centres undefined),+,-3,12,-1,i,0
C[C@H]1CN(S(=O)(=O)C(C)(C)C)[C@H](CCO)/C1=C\c1ccccc1,i,1,3,-2,nt,nt
O=C(Cc1ccc(Cl)cc1Cl)NCC1(N2CCOCC2)CCCCC1,i,2,-6,0,i,0
COc1ccc(CCNC(=O)c2cc(S(=O)(=O)N3CCc4ccccc43)ccc2F)cc1OC,i,-3,-1,6,nt,nt
COC(=O)COc1ccc(C2NC(=O)NC(c3ccccc3)=C2C(C)=O)cc1Br (centres undefined),i,-4,1,-2,nt,nt
CC1CCN(S(=O)(=O)c2ccc(NC(=O)CN3CCCC3)cc2)CC1,i,-3,1,4,nt,nt
O=C(NCC1CC1)c1cccc2c1C(=O)c1ccc(N3CCCC3)cc1S2(=O)=O,i,32,1,61,nt,nt
CCOC(=O)C1CCCN(C(=O)CNS(=O)(=O)c2ccc(Br)s2)C1 (centres undefined),+,-1,-1,4,i,0
Nc1ccc2c3c(cccc13)C(=O)N(c1ccccc1)C2=O,+,-101,-4,-111,i,0
Cc1ccc(C(=O)NNC(=O)c2csc(N3CCOCC3)n2)s1,i,-2,0,1,nt,nt
COCCNc1nc(-c2ccc(OC)cc2)c(-c2ccc(OC)cc2)s1,i,-5,-2,-4,nt,nt
COc1cccc(C(=O)NNC(=O)c2ccccc2)c1,i,3,-6,2,nt,nt
NC(=O)C1CCN(C(=O)CCNS(=O)(=O)c2ccccc2F)CC1,i,-5,-5,1,nt,nt
CN1C(=O)/C(=C/c2ccc(O)c([N+](=O)[O-])c2)NC1=S,i,-2,2,-2,nt,nt
